Measurements: ChEMBL document CHEMBL4680078, “Inhibitors of the Cysteine Synthase CysM with Antibacterial Potency against Dormant Mycobacterium tuberculosis” (J Med Chem, 2016)
Activity calls are given as the source filed them. The rule behind the calls is not given here.

Assays:
[1] = Binding affinity to Mycobacterium tuberculosis CysM expressed in Escherichia coli strain BL21 (DE3) incubated for 5 mins by PLP fluorescence-based screening assay
How it was run: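 Binding measured by the rise in fluorescence emission of the enzyme-bound PLP cofactor on ligand binding, using recombinant CysM at 2 µM. Kd obtained by fitting the ligand concentration dependence to a 1:1 binding-site model. Affinities approaching sub-µM are limited by protein concentration.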

[2] = tested on: Mycobacterium tuberculosis; assay: Inhibition of Mycobacterium tuberculosis CysM expressed in Escherichia coli strain BL21 (DE3) assessed as reduction in amino-acrylate intermediate formation by measuring residual enzyme activity at 100 uM incubated for 5 mins in presence of OPS by spectrophotometry
How it was run: (§1)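 Orthogonal activity assay with recombinant CysM, following formation of the α-aminoacrylate intermediate in the first half-reaction with OPS. Apparent first-order rate constants (kobs) determined. Only residual activities below 20% are reliably quantified; >20% remaining activity is reported as a limit.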

[3] = tested on: Mycobacterium tuberculosis; assay: Inhibition of Mycobacterium tuberculosis CysM expressed in Escherichia coli strain BL21 (DE3) assessed as apparent first-order rate constant for the formation of the alpha-aminoacrylate intermediate at 100 uM incubated for 5 mins in presence of OPS by spectrophotometry; how it was run: as §1
[4] = tested on: Mycobacterium tuberculosis; assay: Antimycobacterial activity against Mycobacterium tuberculosis H37Rv assessed as inhibition of microbial growth incubated for 5 days by alamar blue assay; format: functional; settings: 120 h, time 5 day
[5] = Binding affinity to Mycobacterium tuberculosis CysM by ITC analysis
[6] = tested on: HepG2; assay: Cytotoxicity in human HepG2 cells assessed as reduction in cell viability at 10 uM incubated for 72 hrs by Cell-titer-Glo assay; format: cell-based; settings: hepg2, 72 h
[7] = tested on: Mycobacterium tuberculosis; assay: Antimycobacterial activity against Mycobacterium tuberculosis H37Rv grown under nutrient starvation condition assessed as reduction in nonreplicating cells count incubated for 7 days at 10 ug/ml; format: functional; settings: for Activity: dose 10.0 µg/ml, time 7.0 day; for log(activity): dose 10 µg/ml, time 7 day
[8] = tested on: THP-1; assay: Cytotoxicity in human THP-1 cells assessed as reduction in cell viability at 10 uM incubated for 72 hrs by Cell-titer-Glo assay; format: cell-based; settings: thp-1, 72 h
[9] = tested on: J774.A1; assay: Cytotoxicity in mouse J774.A1 cells assessed as reduction in cell viability at 10 uM incubated for 72 hrs by Cell-titer-Glo assay; format: cell-based; settings: j774.a1, 72 h
[10] = tested on: SH-SY5Y; assay: Cytotoxicity in human SH-SY5Y cells assessed as reduction in cell viability at 10 uM incubated for 72 hrs by Cell-titer-Glo assay; format: cell-based
[11] = Binding affinity to Mycobacterium tuberculosis CysK1 by PLP fluorescence-based screening assay
[12] = tested on: Mycobacterium tuberculosis; assay: Selectivity index, ratio of Kd for binding affinity to Mycobacterium tuberculosis CysK1 to Kd for binding affinity to Mycobacterium tuberculosis CysM expressed in Escherichia coli strain BL21 (DE3)
[13] = tested on: Mycobacterium tuberculosis; assay: Selectivity index, ratio of Kd for binding affinity to Mycobacterium tuberculosis CysK2 to Kd for binding affinity to Mycobacterium tuberculosis CysM expressed in Escherichia coli strain BL21 (DE3)
[14] = target: T1, Cystathionine beta-synthase (Homo sapiens) (UniProt P35520); assay: (§2) Binding affinity to human CBS by PLP fluorescence-based screening assay
T1 sequence (whole entry): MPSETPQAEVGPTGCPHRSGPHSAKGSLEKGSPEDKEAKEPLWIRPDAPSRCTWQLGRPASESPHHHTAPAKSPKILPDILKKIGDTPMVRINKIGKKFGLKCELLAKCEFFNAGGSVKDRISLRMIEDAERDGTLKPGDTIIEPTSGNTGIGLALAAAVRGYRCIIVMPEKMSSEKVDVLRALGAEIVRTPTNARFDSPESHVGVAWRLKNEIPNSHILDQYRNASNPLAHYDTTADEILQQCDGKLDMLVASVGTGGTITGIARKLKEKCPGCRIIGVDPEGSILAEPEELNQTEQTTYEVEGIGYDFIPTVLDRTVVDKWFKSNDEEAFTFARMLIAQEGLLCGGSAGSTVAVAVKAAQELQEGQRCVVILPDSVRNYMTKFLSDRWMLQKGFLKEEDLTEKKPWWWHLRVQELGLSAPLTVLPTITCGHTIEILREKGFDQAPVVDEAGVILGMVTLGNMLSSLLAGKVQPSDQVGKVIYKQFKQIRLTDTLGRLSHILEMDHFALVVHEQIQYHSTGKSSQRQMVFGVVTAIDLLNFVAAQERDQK

[15] = Binding affinity to Mycobacterium tuberculosis CysK2 by PLP fluorescence-based screening assay
[16] = tested on: Mycobacterium tuberculosis; assay: Bactericidal activity against Mycobacterium tuberculosis H37Rv grown under nutrient starvation condition assessed as reduction in nonreplicating cells count incubated for 7 days at 10 ug/ml in presence of 0.2 mM cysteine; format: functional, organism-based; settings: dose 10.0 µg/ml, time 7.0 day
How it was run: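 Nutrient-starved, nonreplicating H37Rv culture exposed to compound at 10 µg/ml alongside added L-cysteine (series 0.0, 0.05, 0.2, 0.5 mM) and an untreated control. Viable bacteria counted by most probable number (MPN) assay. Run in triplicate.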

[17] = Selectivity index, ratio of Kd for binding affinity to human CBS to Kd for binding affinity to Mycobacterium tuberculosis CysM expressed in Escherichia coli strain BL21 (DE3)
[18] = Stability in presence of cysteine assessed as compound degradation incubated for 24 hrs by mass-spectrometry; format: physicochemical
[19] = Stability in presence of cysteine assessed as compound degradation incubated for 24 hrs by spectroscopy analysis; format: physicochemical
[20] = Stability in presence of cysteine assessed as compound degradation incubated for 24 hrs by HPLC analysis; format: physicochemical
[21] = target: T2, Cystathionine beta-synthase (Homo sapiens, UniProt P35520); assay: as §2
T2 sequence (P35520 whole entry): T1 sequence (whole entry)

O=C(Nc1ccccc1)Nc1cccc(C(=O)O)c1 gave a Kd ([1]; read-out: Kd) of 12.9 µM, an Activity [2] of 2.6% and a K [3] of 1.02 min⁻¹.
For O=C(Nc1ccc(Br)cc1)Nc1cccc(C(=O)O)c1, the MIC [4] was 18.6 µM, the Kd [5] was 1.4 µM and the Activity [6] was “Non-Toxic”. For the same compound, the Activity [7] was “inactive”, the Activity [2] was 1.2% and the Activity [8] was “Non-Toxic”. The Activity [9] was “Non-Toxic”, the K [3] was 0.48 min⁻¹ and the Activity [10] was “Non-Toxic”.
With O=C(Nc1cccc(-c2ccccc2)c1)Nc1ccc(O)c(C(=O)O)c1 the Kd [5] was 2.2 µM, the Activity [6] was “Non-Toxic” and the Activity [2] was 0.6%. The Activity [8] was “Non-Toxic”, the Activity [9] was “Non-Toxic” and the K [3] was 0.23 min⁻¹. The Activity [10] was “Non-Toxic”.
For O=C(Nc1ccc(Cl)c(Cl)c1)Nc1ccc(O)c(C(=O)O)c1, the Kd [1] was “Not Active” and the K [3] was over 20 min⁻¹.
In the case of O=C(Nc1cccc(C(=O)O)c1)Nc1cccc(-c2ccccc2)c1, the MIC [4] is reported as 18.8 µM, the Kd [11] is reported as 96.8 µM and the Activity [6] is reported as “Non-Toxic”. The Kd ([1]; read-out: Kd) was 1.7 µM, the Activity [2] was 0.6% and the Activity [8] was “Non-Toxic”. For the same compound, the Ratio [12] was over 80, the Ratio [13] was 15 and the Activity [14] was “inactive”. For the same compound, the Activity [9] was “Non-Toxic”, the K [3] was 0.24 min⁻¹ and the Kd [15] was 22.6 µM. For the same compound, the Activity [10] was “Non-Toxic”.
With CC(=O)c1ccc(NC(=O)Nc2cccc(C(=O)O)c2)cc1 the Kd ([1]; read-out: Kd) was 111 µM and the K [3] was over 20 min⁻¹.
For O=C(Nc1ccc(-c2cccc(Cl)c2Cl)cc1)Nc1cccc(C(=O)O)c1, the Activity [6] was “Non-Toxic”, the Activity [8] was “Non-Toxic” and the Activity [9] was “Non-Toxic”. The Activity [10] was “Non-Toxic”.
For O=C(O)c1cccc(NC(=S)Nc2ccc(Cl)cc2)c1, the Kd ([1]; read-out: Kd) was over 300 µM and the K [3] was over 20 min⁻¹.
With O=C(O)c1cccc(NS(=O)(=O)c2ccc(Cl)c(Cl)c2)c1 the Kd [1] was “Not Active” and the K [3] was over 20 min⁻¹.
In the case of O=C(NCc1ccc(Cl)c(Cl)c1)Nc1cccc(C(=O)O)c1, the Kd ([1]; read-out: Kd) is reported as over 300 µM and the K [3] is reported as over 20 min⁻¹.
Work on CO[C@H]1/C=C/O[C@@]2(C)Oc3c(C)c(O)c4c(O)c(c(/C=N/N5CCN(C)CC5)c(O)c4c3C2=O)NC(=O)/C(C)=C\C=C\[C@H](C)[C@H](O)[C@@H](C)[C@@H](O)[C@@H](C)[C@H](OC(C)=O)[C@@H]1C [RIFAMPIN] yielded an MIC [4] of 0.5 µM.
For NNC(=O)c1ccncc1 [ISONIAZID], the MIC [4] was 0.4 µM and the “log(activity)” value [7] was 1.
For O=C(Nc1ccc(Cl)cc1)Nc1cccc(C(=O)O)c1, the MIC [4] was 21.5 µM, the Kd [5] was 3.4 µM and the Activity [6] was “Non-Toxic”. The Activity [7] was “inactive”, the Activity [2] was 0.6% and the Activity [8] was “Non-Toxic”. The Activity [9] was “Non-Toxic”, the K [3] was 0.24 min⁻¹ and the Activity [10] was “Non-Toxic”.
With O=C(Nc1cccc(-c2nnn[nH]2)c1)Nc1ccc(Cl)c(Cl)c1 the Kd [1] was “Not Active” and the K [3] was over 20 min⁻¹.
For Cc1ccc(C(=O)Nc2cccc(C(=O)O)c2)cc1, the Kd [1] was “Not Active” and the K [3] was over 20 min⁻¹.
With O=C(Nc1ccc([N+](=O)[O-])cc1)Nc1cccc(C(=O)O)c1 the MIC [4] was 20.7 µM, the Activity [7] was “inactive” and the Kd ([1]; read-out: Kd) was 10.5 µM. It also gave an Activity [2] of 5.7% and a K [3] of 2.22 min⁻¹.
With O=C(Nc1cccc(C(=O)O)c1)Nc1ccc(Cl)c(Cl)c1 the Activity [16] was “inactive”, the MIC [4] was 9.6 µM and the Kd [5] was 0.32 µM. For the same compound, the Kd [11] was 241 µM, the Activity [6] was “Non-Toxic” and the Ratio [17] was 300. For the same compound, the Stabilty [18] was “Unstable”, the “log(activity)” value [7] was 3 and the Activity [2] was 0.3%. For the same compound, the Activity [8] was “Non-Toxic”, the Stabilty [19] was “Unstable” and the Ratio [12] was over 80. The Ratio [13] was 15, the Stabilty [20] was “Unstable” and the Kd [21] was 94 µM. The Activity [9] was “Non-Toxic”, the K [3] was 0.1 min⁻¹ and the Kd [15] was 30.1 µM. The Activity [10] was “Non-Toxic”.
With COc1ccc(NC(=O)Nc2cccc(C(=O)O)c2)cc1 the MIC [4] was 21.8 µM, the Activity [7] was “inactive” and the Kd ([1]; read-out: Kd) was 11.3 µM. For the same compound, the Activity [2] was 9.9% and the K [3] was 3.84 min⁻¹.
In the case of Cc1ccc(NC(=O)Nc2cccc(C(=O)O)c2)cc1, the MIC [4] is reported as 23.1 µM, the Kd ([1]; read-out: Kd) is reported as 8 µM and the Activity [2] is reported as 4.9%. For the same compound, the K [3] was 1.92 min⁻¹.
In the case of O=C(Nc1cccc(-c2ccccc2)c1)Nc1ccc(C(=O)O)c(O)c1, the Activity [16] is reported as “inactive”, the MIC [4] is reported as 2.2 µM and the “log(activity)” value [7] is reported as 3. The Kd ([1]; read-out: Kd) was 4.5 µM, the Activity [2] was 1.2% and the K [3] was 0.48 min⁻¹.
In the case of O=C(Nc1ccc(Cl)c(Cl)c1)Nc1ccc(C(=O)O)cc1O, the Kd [1] is reported as “Not Active” and the K [3] is reported as over 20 min⁻¹.
In the case of O=C(Nc1ccc(C(=O)O)c(O)c1)Nc1ccc(Cl)c(Cl)c1, the Kd [1] is reported as “Not Active” and the K [3] is reported as over 20 min⁻¹.
